Converted amounts (≈) assume the structure as drawn. The source made the active and inactive calls. The calls are words filed in the database; no cut-off is given here.
How the values were obtained:
[1] = fT>MIC in Klebsiella pneumoniae isolate KPC 356 infected in human at 1 g administered as 4 hrs infusion every 8 hrs; type: functional
Klebsiella pneumoniae [2] = assay: Antimicrobial activity against Klebsiella pneumoniae isolate KPC 356 in immunocompetent mouse thigh infection model assessed as reduction in bacterial load in mouse thigh at 2 g after 24 hrs; type: functional, Thigh muscle
Procedure, shortened: (§1)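 Immunocompetent ICR mouse thigh model. Uranyl nitrate 5 mg/kg i.p. on day −3, no cyclophosphamide. Thighs inoculated i.m. with ~10⁸ CFU. From 2 h, s.c. doripenem regimens simulating human 1 or 2 g q8h 4-h infusions, given as three 8-h intervals; saline controls. Thighs homogenized in saline and plated at 24 h; change in log₁₀ CFU relative to 0-h untreated mice.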

[3] = fT>MIC in Klebsiella pneumoniae isolate KPC 361 infected in human at 2 g administered as 4 hrs infusion every 8 hrs; type: functional
Klebsiella pneumoniae [4] = assay: Antimicrobial activity against Klebsiella pneumoniae isolate KPC 359 by Etest; type: functional
Procedure, shortened: (§2)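 Etest on each clinical isolate, run in triplicate and read per the manufacturer's instructions; the modal MIC is reported. Quality control strain P. aeruginosa ATCC 27853. Isolates stored at −80°C in double-strength skim milk and subcultured twice on Trypticase soy agar with 5% sheep blood at 35°C before testing.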

Klebsiella pneumoniae [5] = assay: Antimicrobial activity against Klebsiella pneumoniae isolate KPC 361 in immunocompromized mouse thigh infection model assessed as reduction in bacterial load in mouse thigh at 1 g after 24 hrs; type: functional, organism-based; details: Thigh muscle
Procedure, shortened: (§3)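 Neutropenic murine thigh model. Cyclophosphamide 150 and 100 mg/kg i.p. at 4 and 1 days pre-inoculation. Uranyl nitrate 5 mg/kg i.p. at day −3 for renal impairment. Each thigh injected i.m. with ~10⁶ CFU/ml, 0.1 ml. At 2 h, s.c. doripenem regimens simulating human fT>MIC for 1 or 2 g q8h 4-h infusion; saline controls. Thighs plated at 24 h; Δlog₁₀ CFU vs 0-h controls; stasis <1 log change.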

[6] = fT>MIC in Klebsiella pneumoniae isolate KPC 353 infected in human at 2 g administered as 4 hrs infusion every 8 hrs; type: functional
[7] = fT>MIC in Klebsiella pneumoniae isolate KPC 353 infected in human at 1 g administered as 4 hrs infusion every 8 hrs; type: functional
Klebsiella pneumoniae [8] = assay: Antimicrobial activity against Klebsiella pneumoniae isolate KPC 354 by Etest; type: functional; procedure, shortened: as §2
Klebsiella pneumoniae [9] = assay: Antimicrobial activity against Klebsiella pneumoniae isolate KPC 361 in immunocompromized mouse thigh infection model assessed as reduction in bacterial load in mouse thigh at 2 g after 24 hrs; type: functional, organism-based; details: Thigh muscle; procedure, shortened: as §3
[10] = fT>MIC in Klebsiella pneumoniae isolate KPC 361 infected in human at 1 g administered as 4 hrs infusion every 8 hrs; type: functional
Klebsiella pneumoniae [11] = assay: Antimicrobial activity against Klebsiella pneumoniae isolate KPC 357 in immunocompromized mouse thigh infection model assessed as decrease in bacterial density in mouse thigh at 1 g after 24 hrs; type: functional, Thigh muscle; procedure, shortened: as §3
Klebsiella pneumoniae [12] = assay: Antimicrobial activity against Klebsiella pneumoniae isolate KPC 354 in immunocompetent mouse thigh infection model assessed as reduction in bacterial load in mouse thigh at 1 g after 24 hrs; type: functional, Thigh muscle; procedure, shortened: as §1
Klebsiella pneumoniae [13] = assay: Antimicrobial activity against Klebsiella pneumoniae isolate KPC 354 in immunocompetent mouse thigh infection model assessed as reduction in bacterial load in mouse thigh at 2 g after 24 hrs; type: functional, Thigh muscle; procedure, shortened: as §1
Klebsiella pneumoniae [14] = assay: Antimicrobial activity against Klebsiella pneumoniae isolate KPC 360 by broth microdilution method; type: functional
Procedure, shortened: (§4)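 Clinical KPC-producing isolate, stored at −80°C in double-strength skim milk, subcultured twice on Trypticase soy agar with 5% sheep blood at 35°C. MIC by broth microdilution per CLSI methods, run in triplicate, modal MIC reported; quality control strain PSA 27853 included.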

Klebsiella pneumoniae [15] = assay: Antimicrobial activity against Klebsiella pneumoniae isolate KPC 359 by broth microdilution method; type: functional; procedure, shortened: as §4
Klebsiella pneumoniae [16] = assay: Antimicrobial activity against Klebsiella pneumoniae isolate KPC 356 in immunocompromized mouse thigh infection model assessed as decrease in bacterial density in mouse thigh at 1 g after 24 hrs; type: functional, Thigh muscle; procedure, shortened: as §3
Klebsiella pneumoniae [17] = assay: Bacteriostatic activity against Klebsiella pneumoniae isolate KPC 359 in immunocompromized mouse thigh infection model at 2 g after 24 hrs; type: functional, organism-based; details: Thigh muscle; procedure, shortened: as §3
Klebsiella pneumoniae [18] = assay: Antimicrobial activity against Klebsiella pneumoniae isolate KPC 361 by Etest; type: functional; procedure, shortened: as §2
Klebsiella pneumoniae [19] = assay: Antimicrobial activity against Klebsiella pneumoniae isolate KPC 356 in immunocompetent mouse thigh infection model assessed as reduction in bacterial load in mouse thigh at 1 g after 24 hrs; type: functional, Thigh muscle; procedure, shortened: as §1
[20] = fT>MIC in Klebsiella pneumoniae isolate KPC 354 infected in human at 1 g administered as 4 hrs infusion every 8 hrs; type: functional
Klebsiella pneumoniae [21] = assay: Antimicrobial activity against Klebsiella pneumoniae isolate KPC 353 by Etest; type: functional; procedure, shortened: as §2
Klebsiella pneumoniae [22] = assay: Antimicrobial activity against Klebsiella pneumoniae isolate KPC 356 by Etest; type: functional; procedure, shortened: as §2
Klebsiella pneumoniae [23] = assay: Antimicrobial activity against Klebsiella pneumoniae isolate KPC 353 by broth microdilution method; type: functional
Procedure, shortened: (§5)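 MIC by CLSI broth microdilution, triplicate determinations, modal value reported. QC strain P. aeruginosa 27853. Isolates kept frozen at −80°C in skim milk and subcultured twice on blood agar (TSA + 5% sheep blood) at 35°C before use.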

[24] = fT>MIC in Klebsiella pneumoniae isolate KPC 356 infected in human at 2 g administered as 4 hrs infusion every 8 hrs; type: functional
Klebsiella pneumoniae [25] = assay: Antimicrobial activity against Klebsiella pneumoniae isolate KPC 354 in immunocompromized mouse thigh infection model assessed as decrease in bacterial density in mouse thigh at 1 g after 24 hrs; type: functional, Thigh muscle; procedure, shortened: as §3
[26] = fT>MIC in Klebsiella pneumoniae isolate KPC 360 infected in human at 1 g administered as 4 hrs infusion every 8 hrs; type: functional
[27] = fT>MIC in Klebsiella pneumoniae isolate KPC 360 infected in human at 2 g administered as 4 hrs infusion every 8 hrs; type: functional
[28] = fT>MIC in Klebsiella pneumoniae isolate KPC 359 infected in human at 1 g administered as 4 hrs infusion every 8 hrs; type: functional
Klebsiella pneumoniae [29] = assay: Antimicrobial activity against Klebsiella pneumoniae isolate KPC 360 by Etest; type: functional
Procedure, shortened: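 Clinical KPC-producing isolate stored at −80°C in double-strength skim milk and subcultured twice on blood agar (5% sheep blood) at 35°C before testing. Etest strip MIC read per manufacturer's interpretation, run in triplicate, modal value reported; quality control strain PSA 27853 included.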

Klebsiella pneumoniae [30] = assay: Antimicrobial activity against Klebsiella pneumoniae isolate KPC 361 by broth microdilution method; type: functional; procedure, shortened: as §5
Klebsiella pneumoniae [31] = assay: Antimicrobial activity against Klebsiella pneumoniae isolate KPC 353 in immunocompromized mouse thigh infection model assessed as decrease in bacterial density in mouse thigh at 1 g after 24 hrs; type: functional, Thigh muscle; procedure, shortened: as §3
Klebsiella pneumoniae [32] = assay: Antimicrobial activity against Klebsiella pneumoniae isolate KPC 354 by broth microdilution method; type: functional; procedure, shortened: as §5
[33] = fT>MIC in Klebsiella pneumoniae isolate KPC 357 infected in human at 1 g administered as 4 hrs infusion every 8 hrs; type: functional
[34] = fT>MIC in Klebsiella pneumoniae isolate KPC 357 infected in human at 2 g administered as 4 hrs infusion every 8 hrs; type: functional
[35] = fT>MIC in Klebsiella pneumoniae isolate KPC 354 infected in human at 2 g administered as 4 hrs infusion every 8 hrs; type: functional
Klebsiella pneumoniae [36] = assay: Antimicrobial activity against Klebsiella pneumoniae isolate KPC 357 by broth microdilution method; type: functional; procedure, shortened: as §5
Klebsiella pneumoniae [37] = assay: Antimicrobial activity against Klebsiella pneumoniae isolate KPC 357 by Etest; type: functional; procedure, shortened: as §2
Klebsiella pneumoniae [38] = assay: Antimicrobial activity against Klebsiella pneumoniae isolate KPC 359 in immunocompetent mouse thigh infection model assessed as reduction in bacterial load in mouse thigh at 2 g after 24 hrs; type: functional, Thigh muscle; procedure, shortened: as §1
[39] = fT>MIC in Klebsiella pneumoniae isolate KPC 359 infected in human at 2 g administered as 4 hrs infusion every 8 hrs; type: functional
Klebsiella pneumoniae [40] = assay: Antimicrobial activity against Klebsiella pneumoniae isolate KPC 356 by broth microdilution method; type: functional; procedure, shortened: as §5
Klebsiella pneumoniae [41] = assay: Antimicrobial activity against Klebsiella pneumoniae; type: functional

## C[C@@H](O)[C@H]1C(=O)N2C(C(=O)O)=C(S[C@@H]3CN[C@H](CNS(N)(=O)=O)C3)[C@H](C)[C@H]12 [DORIPENEM]
[1]
  fT>MIC: 52.5%
Klebsiella pneumoniae [2]
  log10cfu: 1
[3]
  fT>MIC: 0%
Klebsiella pneumoniae [4]
  MIC: > 32 µg/mL
Klebsiella pneumoniae [5]
  Activity: inactive
[6]
  fT>MIC: 82.5%
[7]
  fT>MIC: 70%
Klebsiella pneumoniae [8]
  MIC: 4 µg/mL (≈ 9.51 µM)
Klebsiella pneumoniae [9]
  Activity: inactive
[10]
  fT>MIC: 0%
Klebsiella pneumoniae [11]
  log10cfu: 0.02
Klebsiella pneumoniae [12]
  log10cfu: 1
Klebsiella pneumoniae [13]
  log10cfu: 1
Klebsiella pneumoniae [14]
  MIC: 16 µg/mL (≈ 38 µM)
Klebsiella pneumoniae [15]
  MIC: 16 µg/mL (≈ 38 µM)
Klebsiella pneumoniae [16]
  log10cfu: 0.02
Klebsiella pneumoniae [17]
  Activity: Active
Klebsiella pneumoniae [18]
  MIC: > 32 µg/mL
Klebsiella pneumoniae [19]
  log10cfu: 1
[20]
  fT>MIC: 70%
Klebsiella pneumoniae [21]
  MIC: 3 µg/mL (≈ 7.13 µM)
Klebsiella pneumoniae [22]
  MIC: 12 µg/mL (≈ 28.5 µM)
Klebsiella pneumoniae [23]
  MIC: 4 µg/mL (≈ 9.51 µM)
[24]
  fT>MIC: 70%
Klebsiella pneumoniae [25]
  log10cfu: 0.02
[26]
  fT>MIC: 0%
[27]
  fT>MIC: 52.5%
[28]
  fT>MIC: 0%
Klebsiella pneumoniae [29]
  MIC: 16 µg/mL (≈ 38 µM)
Klebsiella pneumoniae [30]
  MIC: 32 µg/mL (≈ 76.1 µM)
Klebsiella pneumoniae [31]
  log10cfu: 0.02
Klebsiella pneumoniae [32]
  MIC: 4 µg/mL (≈ 9.51 µM)
[33]
  fT>MIC: 52.5%
[34]
  fT>MIC: 70%
[35]
  fT>MIC: 82.5%
Klebsiella pneumoniae [36]
  MIC: 8 µg/mL (≈ 19 µM)
Klebsiella pneumoniae [37]
  MIC: 6 µg/mL (≈ 14.3 µM)
Klebsiella pneumoniae [38]
  log10cfu: 1
[39]
  fT>MIC: 52.5%
Klebsiella pneumoniae [40]
  MIC: 8 µg/mL (≈ 19 µM)

## C[C@@H](O)[C@H]1C(=O)N2C(C(=O)O)=C(S[C@@H]3CN[C@H](C(=O)N(C)C)C3)[C@H](C)[C@H]12 [MEROPENEM]
Klebsiella pneumoniae [41]
  MIC: 2 µg/mL (≈ 5.22 µM)
